Screens from PubChem.
RanGTP-Impb inh – inhibitors of RanGTP-importin-beta interaction, primary screen, biochemical, FRET, CFP-Ran, YFP-importin-beta, homogeneous; cell-free CFP-Ran/YFP-importin-beta FRET ratio; inhibition, % (concentration not given with the values); hit rate 1.1% among 300,000;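 active = more than half of the replicate wells show a fall in the fluorescence ratio signal beyond about 16%, limit read from the data, passing the limit was not always enough; inconclusive = exactly half of the replicate wells pass the set limit; inactive = fewer than half of replicates pass the limit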;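 note: 0% = DMSO wells and 100% = Ran loaded with GDP instead of GTP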
PfM18AAP inh-1 – PfM18AAP inhibitors, malaria aminopeptidase, primary screen, biochemical, QFRET, recombinant enzyme; H-Glu-NHMec fluorogenic cleavage; M18 aspartyl aminopeptidase (Plasmodium falciparum 3D7); inhibition, % at 7.35 µM; hit rate 1.2% among 290,000;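 active = inhibition above the campaign mean inhibition over all tested compounds plus 3 SD, cut at about 28% in these data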;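 note: 0% = plate median of test compound wells and 100% = 2 mM ZnCl2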
Runt-SMMHC FRET – inhibitors of RUNX1 Runt–CBFb-SMMHC binding, primary screen, biochemical, FRET, Cerulean-Runt, Venus-CBFb-SMMHC, uHTS. Runt-related transcription factor 1 (Homo sapiens) + Core-binding factor subunit beta …. Cerulean-Runt/Venus-CBFb-SMMHC FRET ratio 530/480, 1 h. inhibition, % at 20 µM. hit rate 0.74% among 220,000;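 active = mean inhibition across duplicate retests at 20 µM reaching about 50%, limit read from the data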;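 note: 0% = DMSO wells and 100% = wells with excess untagged CBFb-SMMHC; inhibitors lower the FRET ratio by blocking Runt binding to CBFb-SMMHC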
RBBP9 inh – human RBBP9 inhibitors, primary screen, biochemical, fluorescence polarization, FP-Rh probe, HTS; recombinant RBBP9; AID 1515, 2009; inhibition, % at 7.94 µM; hit rate 0.2% among 220,000;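 active = inhibition above the campaign mean of all tested compounds plus 3 SD, cut at about 14% in these data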;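 note: plate controls were DMSO wells with RBBP9 for no effect and wells lacking RBBP9 protein for full effect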
Target sequence (O75884 whole entry, looked up): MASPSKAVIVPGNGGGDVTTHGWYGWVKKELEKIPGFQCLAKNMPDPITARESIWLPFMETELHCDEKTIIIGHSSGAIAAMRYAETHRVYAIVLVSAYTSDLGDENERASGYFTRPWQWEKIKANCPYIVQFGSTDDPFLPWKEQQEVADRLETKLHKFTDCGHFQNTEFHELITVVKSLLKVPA
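Assay system: recombinant human RBBP9; Reagent: Serine-hydrolase probe FP-Rh, 375 nM pre-mixing; Doses: 7.94 µM single dose, 0.794% DMSO; Incubation: 30 min then 45 min, 25 °C; Detection: fluorescence polarization (mP), excitation 525 nm, emission 598 nm; Evaluation: percent inhibition from mP, scaled between DMSO and no-protein wells.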
Hck-Nef inh – inhibitors of Nef-activated human Hck kinase, primary screen, biochemical, Z-Lyte FRET, 384-well, Hck-YEEI. Tyrosine-protein kinase HCK (Homo sapiens), P08631. Recombinant Hck-YEEI plus Nef, Z-Lyte FRET kinase assay. inhibition, % at 20 µM. hit rate 0.68% among 220,000. AID 463187, 2010;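 active = Hck-Nef kinase inhibition above about 50%, limit read from the data; inactive = inhibition below that limit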;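 note: 0% = DMSO with Hck plus Nef and 100% = Hck alone without Nef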
Target sequence (P08631 whole entry, looked up): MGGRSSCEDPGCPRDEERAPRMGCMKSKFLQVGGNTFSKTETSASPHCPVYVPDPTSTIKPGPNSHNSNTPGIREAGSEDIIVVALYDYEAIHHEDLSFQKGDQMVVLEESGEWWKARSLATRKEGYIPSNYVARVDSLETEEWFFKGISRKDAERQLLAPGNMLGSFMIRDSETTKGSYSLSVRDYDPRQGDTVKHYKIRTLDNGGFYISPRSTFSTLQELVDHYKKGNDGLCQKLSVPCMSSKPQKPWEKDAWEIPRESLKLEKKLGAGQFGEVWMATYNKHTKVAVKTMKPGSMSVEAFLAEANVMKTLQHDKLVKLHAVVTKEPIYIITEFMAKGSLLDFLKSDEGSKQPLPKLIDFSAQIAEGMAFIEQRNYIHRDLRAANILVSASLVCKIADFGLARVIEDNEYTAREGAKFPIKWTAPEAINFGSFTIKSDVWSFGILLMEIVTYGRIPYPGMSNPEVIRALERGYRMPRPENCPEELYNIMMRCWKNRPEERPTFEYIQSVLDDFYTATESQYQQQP
Runt-CBFb FRET – inhibitors of RUNX1 Runt–CBFb binding, primary screen, biochemical, FRET, Cerulean-Runt, Venus-CBFb, uHTS | Runt-related transcription factor 1 (Homo sapiens) + Core-binding factor subunit beta … | Cerulean-Runt/Venus-CBFb FRET ratio 530/480, 1 h | inhibition, % at 20 µM | hit rate 0.46% among 220,000 | AID 1496, 2009;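 active = inhibition over about 50% at 20 µM in the single-dose screen, limit read from the data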;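 note: 0% = DMSO wells and 100% = excess unlabeled CBFb competitor control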
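test system = Cerulean-Runt domain fusion protein, energy donor | probe or stimulus = Venus-CBFb binding partner, 100 nM | incubation = two 1 h room-temperature incubations shielded from light | detection = fluorescence energy transfer, 422 nm excitation, 530/480 nm emission | measure = loss of energy transfer signal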
PfM18AAP inh-2 – PfM18AAP inhibitors, malaria aminopeptidase, confirmation, biochemical, QFRET, recombinant enzyme, triplicate; shares compounds with PfM18AAP inh-1; H-Glu-NHMec fluorogenic cleavage; inhibition, % at 7.35 µM; hit rate 28% among 2,400; AID 2170, 2009;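 active = mean inhibition over replicate wells above the hit cutoff set for the earlier primary screen, cut at about 29% in these data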;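 note: 0% = median of test compound wells and 100% = 2 mM ZnCl2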
CTSL1 counter – cathepsin L1 inhibitors, retest, confirmation, counter-screen for PFM18AAP inhibitor project, biochemical, QFRET, triplicate. 2,400 tested, under 10 active. purified cathepsin L1, Z-Leu-Arg-MCA fluorescence. AID 2178, 2009. shares compounds with PfM18AAP inh-1. inhibition, % at 5.96 µM;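 active = average inhibition across replicates above the hit cutoff set in the earlier primary screen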;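 note: 0% = median of test compound wells and 100% = Z-Phe-Ala-diazomethylketone 1 µM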
* hit, by the source's call; ? = inconclusive; . = no result shown. Hits are enriched below; roughly 2.9% of the tested compounds scored in any of these assays.

SMILES | RanGTP-Impb inh | PfM18AAP inh-1 | Runt-SMMHC FRET | RBBP9 inh | Hck-Nef inh | Runt-CBFb FRET | PfM18AAP inh-2 | CTSL1 counter
COc1ccc(-c2cn(-c3ccc(C)c(Cl)c3)c(=S)[nH]2)cc1OC | 2 | 22 | . | . | . | . | . | .
Oc1ccc(C=NC2CCCCC2)cc1 | 1 | 5 | -3 | -7 | 27 | -1 | . | .
CC(C)(C)c1cc(C(=O)N/N=C/c2cc3c(cc2Br)OCO3)n[nH]1 | 1 | 12 | . | . | . | . | . | .
O=C(Nc1nccs1)c1cc2c(s1)-c1ccccc1OC2 | 4 | -1 | 32 | -8 | 4 | -22 | . | .
CC(NC(=O)Cc1ccc(Br)cc1)c1ccccc1 (stereo unspecified) | 2 | -4 | . | . | . | . | . | .
NC(=O)C(=CNc1nc(-c2ccc(Cl)c(Cl)c2)cs1)C(N)=O | . | 69* | 16 | 6 | 2 | 23 | 53* | -2
COc1cc(-c2nnc(SCc3cc(=O)oc4cc(O)c(O)cc34)o2)cc(OC)c1OC | 9 | 35* | 59* | -9 | 11 | 67* | 2 | 5
O=C(NCC1CCCC(CNC(=O)Nc2ccc(Cl)cn2)C1)Nc1ccc(Cl)cn1 (stereo unspecified) | 0 | -2 | . | . | . | . | . | .
O=C(c1ccco1)N1CCN(C(=O)N2CCCCC2)CC1 | 3 | 90* | 2 | -10 | 17 | 1 | -35 | -3
CC/C(=N\Nc1ccnc2cc(Cl)ccc12)c1ccc(O)cc1 | -5 | 34* | . | . | . | . | -27 | 2
COc1ccc(OCC(=O)NNC(=S)NC(=O)c2ccc([N+](=O)[O-])cc2)cc1 | -3 | 33* | . | . | . | . | -3 | 3
Cc1cc(OCc2cc(C(=O)N(C)C3CCOC3)no2)cc(C)c1Cl (stereo unspecified) | -3 | 0 | . | . | . | . | . | .
CCOC(=O)c1sc2nc(-c3ccco3)c3c(c2c1N)CC(C)(C)OC3 | -5 | . | -2 | . | . | 14 | . | .
CN(c1ccc(O)cc1)c1nc(-c2cccs2)cs1 | -1 | 39* | . | 11 | 19 | . | -5 | 1
CCn1c(=O)c2c(nc(SCC(=O)NC3CCCC3)n2C)n(C)c1=O | 1 | 0 | . | . | . | . | . | .
CCOc1ccccc1N/C(=C(/C(Cl)=C(Cl)Cl)[N+](=O)[O-])n1cncn1 | . | 83* | -8 | -14 | 0 | -3 | 74* | 5
O=C(O)CSc1ncn[nH]1 | 1 | 86* | 4 | -4 | -22 | 0 | 98* | -1
Cc1cc(C)c(S(=O)(=O)Nc2ncn[nH]2)cc1C | 2 | 42* | . | . | . | . | 11 | -2
CN(/N=C\c1ccc(O)c(O)c1)c1nc(-c2ccccc2)cc(-c2ccccc2)n1 | -1 | 50* | -1 | -3 | 2 | -2 | 24 | -3
CC1C(=O)C(C)(C)C(=O)OC1c1ccc([N+](=O)[O-])cc1 (stereo unspecified) | 2 | 2 | . | . | . | . | . | .
Cc1cc(NN)nc(NS(=O)(=O)c2ccccc2Cl)n1 | -1 | 39* | 2 | -3 | 24 | 1 | -2 | 2
COc1ccc(O)c(/C=C2/SC(=S)N(Cc3ccccc3)C2=O)c1 | 4 | 42* | . | . | . | . | -4 | 4
COc1ccc(Nc2nc(N/N=C/c3ccc(N(C)C)cc3)nc(C)c2[N+](=O)[O-])cc1 | 6 | 49* | 0 | -5 | 5 | -4 | -53 | -1
O=c1c2ccccc2nc2n1CCC2 | 3 | 46* | -90 | 13 | 0 | -18 | 17 | -10
CCN(CC)c1ccc(N=Cc2ccc(N(CC)CC)cc2O)cc1 | 4 | 43* | -40 | -2 | 3 | 1 | -22 | -2
SMILES | RanGTP-Impb inh | PfM18AAP inh-1 | Runt-SMMHC FRET | RBBP9 inh | Hck-Nef inh | Runt-CBFb FRET | PfM18AAP inh-2 | CTSL1 counter
Cc1ccc(/C=C/C(=O)Nc2nn[nH]n2)o1 | -1 | 51* | 6 | -5 | 35 | 8 | 14 | 6
Nc1nc(N)nc(-c2ccc(Oc3ccccc3)cc2)n1 | 5 | -2 | -1 | -6 | 19 | -2 | . | .
CCS(=O)(=O)c1nc(S(=O)(=O)c2ccc(C)cc2)c(N2CCC(O)CC2)s1 | 2 | -2 | . | . | . | . | . | .
O=[N+]([O-])c1ccc(Nc2nc(N/N=C/c3cccc(F)c3)nc(N3CCCC3)n2)cc1 | -2 | 44* | -5 | 7 | 2 | -3 | -35 | 0
Cc1ccc(NC(=S)Nn2cnnc2)cc1 | -2 | 77* | -1 | 0 | 22 | 9 | 67* | 0
CC(=O)/C(=N\Nc1ccc(C)cc1)N1CCOCC1 | 0 | 55* | -7 | 5 | 0 | 0 | -46 | 6
O=S(=O)(Nn1cnnc1)c1ccc(F)cc1 | 6 | 42* | -6 | -5 | 7 | 3 | 48* | -6
Cc1c(-c2ccc(Cl)cc2)oc(=O)c2c(N)n(-c3ccccc3)nc12 | 3 | 4 | -2 | -3 | 14 | -5 | . | .
CCC(C)c1ccccc1NC(=O)c1cc(C)no1 (stereo unspecified) | 0 | -13 | . | . | . | . | . | .
COc1ccc(N2CCN(C(=O)C3CCN(S(=O)(=O)c4ccc(F)cc4)CC3)CC2)cc1 | -3 | 6 | 0 | -6 | 9 | 1 | . | .
CN(Cc1ccc2ccccc2c1)C(=O)c1ccc(C(F)(F)F)cc1 | 1 | -1 | . | . | . | . | . | .
Cc1oc(-c2ccc3c(c2)OCCO3)cc1C(=O)NC(CCC(=O)O)C(=O)O (stereo unspecified) | 0 | 38* | 42 | -7 | -2 | 43 | -12 | 8
CCN(CC)c1ccc(C=Nc2ccccc2)c(O)c1 | -3 | 3 | 2 | 7 | 13 | 1 | . | .
O=C(NC(O)C(=O)c1ccccc1)c1ccc(F)cc1 (stereo unspecified) | 2 | 5 | . | . | . | . | . | .
Cc1ccccc1CSCC(=O)NC(=O)NCc1ccco1 | 0 | 6 | -2 | -11 | 2 | 4 | . | .
O=C(Nc1cccc(Cl)c1)C1COc2ccccc2O1 (stereo unspecified) | 2 | 7 | . | . | . | . | . | .
COC(=O)[C@@H](NC(=O)N1CCC(Cc2ccccc2)CC1)C(C)C | 2 | 1 | . | . | . | . | . | .
Cc1ccc(C(=O)Nn2cnc3ccccc3c2=O)cc1C | -1 | -1 | . | . | . | . | . | .
